Measurements reported in ChEMBL document CHEMBL3792331, “Identification and synthesis of potent and selective pyridyl-isoxazole based agonists of sphingosine-1-phosphate 1 (S1P1)” (Bioorg Med Chem Lett, 2016).

How the values were obtained:
[1] = Selectivity index, ratio of EC50 for agonist activity at human S1P3 receptor expressed in EDG3-Ga15-bla HEK293T cell membranes to EC50 for agonist activity at human S1P1 receptor expressed in CHO cell membranes; type: cell-based
Summary of the method: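 S1P3/S1P1 ratio of GTPγ[35S] EC50s. Membranes from EDG3-Ga15-bla HEK293T (S1P3) or S1P1/CHO cells, […], 0.2 nM final [35S]GTP. HEPES pH 7.5 buffer with MgCl2, NaCl, EGTA, DTT, GDP, BSA and saponin. 45 min at room temperature, filtration read-out. Each EC50 taken at 50% of the compound's own Ymax.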

Rattus norvegicus [2] = test: Reduction in circulating lymphocytes in Lewis rat at 1 mg/kg, po after 4 hrs; type: functional
Summary of the method: (§1)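 Healthy Lewis rats dosed orally with test article as solution or suspension in vehicle, or vehicle alone. Blood drawn at 4 h and 24 h. Circulating lymphocyte percentage measured by hematology analyzer, expressed as reduction versus the vehicle group. Group average, n = 3–4.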

Plasma = test: Ratio of plasma concentration Lewis rat at 1 mg/kg, po after 4 hrs to plasma concentration Lewis rat at 1 mg/kg, po after 24 hrs; type: ADME, organism-based; conditions: in vivo
Summary of the method: (§2)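 Lewis rats given 1.0 mg/kg orally as solution or suspension in vehicle. Plasma drug concentration measured in blood drawn at 4 h and 24 h; 4 h/24 h ratio taken from these values.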

[3] = Plasma concentration Lewis rat at 1 mg/kg, po after 4 hrs; type: ADME, organism-based; summary of the method: as §2
Rattus norvegicus [4] = test: Reduction in circulating lymphocytes in Lewis rat at 1 mg/kg, po after 24 hrs; type: functional; summary of the method: as §1
[5] = Plasma concentration Lewis rat at 1 mg/kg, po after 24 hrs; type: ADME, organism-based; summary of the method: as §2

Ratio (Plasma): 30
concentration at 4 h [3]: 292 nM
concentration at 24 h [5]: 9.9 nM
SMILES: CCCc1c(-c2nc(-c3ccc(CN4CC(C(=O)O)C4)cc3)no2)noc1-c1ccccn1
Ratio EC50 [1]: 2500
inhibition in vivo at 1 mg/kg (Rattus norvegicus [2]): 81%
inhibition in vivo at 1 mg/kg (Rattus norvegicus [4]): 53%
